The source made the active and inactive calls. The calls are words filed in the database; no cut-off is given here.
Key:
[1] = system: Poly(dA-dT)oligonucleotide
[2] = Selectivity index, ratio of IC50 for cytotoxicity against rat L6 cells to IC50 for antitrypanosomal activity against Trypanosoma brucei rhodesiense STIB900; format: toxicity, cell-based; conditions: read-out: Selectivity Index
Method in brief: (§1)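 SI = IC50(L6)/IC50(parasite): K1 P. falciparum for the antiplasmodial index, T. b. rhodesiense STIB900 for the antitrypanosomal index. L6 rat myoblasts were run as in the trypanosome assay: MEM with 2-mercaptoethanol and 15% heat-inactivated horse serum, seven 3-fold serial dilutions, 72 h at 37 °C in 5% CO2.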

L6 = test: Cytotoxicity against rat L6 cells by Alamar blue assay; format: cell-based
Method in brief: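 L6 rat myoblasts were run by the same Alamar Blue protocol as the trypanosome assay. Seven 3-fold serial dilutions were incubated 72 h at 37 °C, 5% CO₂, followed by 2–4 h with dye.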

[3] = Selectivity index, ratio of IC50 for cytotoxicity against rat L6 cells to IC50 for antiplasmodial activity against chloroquine and pyrimethamine resistant Plasmodium falciparum K1 infected in human red blood cells; format: toxicity, cell-based; conditions: read-out: Selectivity Index
Method in brief: as §1

[4] = system: Trypanosoma brucei rhodesiense; test: Antitrypanosomal activity against bloodstream form of Trypanosoma brucei rhodesiense STIB900 infected in mouse assessed as reduction in parasitemia by measuring time taken to cure at 5 mg/kg, ip measured up to 60 days (reference value: 11 days); format: functional; conditions: time day <=60
[5] = system: Trypanosoma brucei rhodesiense; test: Antitrypanosomal activity against Trypanosoma brucei rhodesiense STIB900 measured after 72 hrs by alamar blue dye based fluorimetry analysis; format: functional, organism-based; conditions: STIB900, 72 h
Plasmodium falciparum = test: Antiplasmodial activity against chloroquine and pyrimethamine resistant Plasmodium falciparum K1 infected in human erythrocytes assessed as reduction in [3H]hypoxanthine incorporation measured after 24 hrs by liquid scintillation counting method; format: functional, organism-based
[6] = system: Trypanosoma brucei rhodesiense; test: Antitrypanosomal activity against Trypanosoma brucei rhodesiense STIB900 infected in mouse assessed as reduction in parasitemia by measuring time taken to cure at 25 mg/kg, po measured up to 60 days (reference value: 11 days); format: functional; conditions: time day <=60
[7] = system: Poly(dA-dT)oligonucleotide; test: Binding affinity to poly (dA-dT) (unknown origin) by circular dichroism spectroscopy; format: nucleic-acid assay

N=C(N)c1ccc(-c2ccc(Cc3cccc(C(=N)N)c3)cc2)cc1
ΔTm [1]: 8.5 °C | selectivity ratio [2]: 57.1 | IC50 (L6): 2000 nM | selectivity ratio [3]: 64.5 | Time [4]: 22.75 days | IC50 [5]: 35 nM | IC50 (Plasmodium falciparum): 31 nM

N=C(N)c1ccc(-c2ccc(-c3ccc(C(=N)N)cc3)o2)cc1 [FURAMIDINE]
Time [4]: 24 days

CO/N=C(\N)c1ccc(-c2ccc(Oc3ccc(/C(N)=N\OC)cc3)nc2)cc1
selectivity ratio [2]: 6.3 | IC50 (L6): 91000 nM | selectivity ratio [3]: 9.7 | IC50 [5]: 14400 nM

CN(C)CCCC(=O)O/N=C(\N)c1ccc(Cc2ccc(-c3ccc(/C(N)=N\OC(=O)CCCN(C)C)cc3)cc2)cc1
selectivity ratio [2]: 10.5 | IC50 (L6): 1100 nM | selectivity ratio [3]: 6 | IC50 [5]: 105 nM | Time [6]: 7 days | IC50 (Plasmodium falciparum): 183 nM

N=C(N)c1ccc(Cc2ccc(Cc3cccc(C(=N)N)c3)cc2)cc1
ΔTm [1]: 0.5 °C | selectivity ratio [2]: 1890 | IC50 (L6): 28300 nM | selectivity ratio [3]: 1230 | Time [4]: 15.5 days | IC50 [5]: 15 nM

N=C(N)c1ccc(OCCCCCOc2ccc(C(=N)N)cc2)cc1 [PENTAMIDINE]
Time [4]: 20 days

CO/N=C(\N)c1cccc(Cc2ccc(Cc3ccc(/C(N)=N\OC)cc3)cc2)c1
selectivity ratio [2]: 1.7 | IC50 (L6): 32300 nM | selectivity ratio [3]: > 3.4 | IC50 [5]: 18700 nM | Time [6]: 9.2 days | IC50 (Plasmodium falciparum): > 9500 nM

N=C(N)c1ccc(Cc2ccc(Cc3ccc(C(=N)N)cc3)o2)cc1
ΔTm [1]: 2.25 °C | selectivity ratio [2]: 930 | IC50 (L6): 25000 nM | selectivity ratio [3]: 1390 | Time [4]: 18.75 days | IC50 [5]: 27 nM

N=C(N)c1ccc(Oc2cccc(Oc3ccc(C(=N)N)cc3)n2)cc1
ΔTm [1]: 1.25 °C | selectivity ratio [2]: 263 | IC50 (L6): 99300 nM | selectivity ratio [3]: 307 | IC50 [5]: 378 nM | IC50 (Plasmodium falciparum): 323 nM

N=C(N)c1ccc(Cc2ccc(Cc3ccc(C(=N)N)cc3)cc2)cc1
ΔTm [1]: 1 °C | selectivity ratio [2]: 269 | IC50 (L6): 19400 nM | selectivity ratio [3]: 970 | Time [4]: 16.25 days | IC50 [5]: 72 nM | IC50 (Plasmodium falciparum): 23 nM

N=C(N)c1ccc(Oc2ccc(-c3ccc(C(=N)N)cc3)cn2)cc1
ΔTm [1]: 17.8 °C | selectivity ratio [2]: 191 | IC50 (L6): 2100 nM | selectivity ratio [3]: 525 | Time [4]: >45.5 days | IC50 [5]: 11 nM | Activity [7]: inactive

N=C(N)c1ccc(Cc2ccc(-c3ccc(C(=N)N)cc3)cc2)cc1
ΔTm [1]: 9 °C | selectivity ratio [2]: 54.8 | IC50 (L6): 4000 nM | selectivity ratio [3]: 1330 | Time [4]: 22 days | IC50 [5]: 73 nM | IC50 (Plasmodium falciparum): 3 nM

CO/N=C(\N)c1cccc(Cc2ccc(-c3ccc(/C(N)=N\OC)cc3)cc2)c1
selectivity ratio [2]: 2.1 | IC50 (L6): 34800 nM | selectivity ratio [3]: 3.7 | IC50 [5]: 16600 nM | Time [6]: 13 days | IC50 (Plasmodium falciparum): > 9500 nM

CO/N=C(/N)c1ccc(Cc2ccc(Cc3ccc(/C(N)=N\OC)cc3)cc2)cc1
IC50 (L6): 37300 nM | selectivity ratio [3]: > 3.9 | IC50 [5]: 12600 nM | IC50 (Plasmodium falciparum): > 9500 nM

CO/N=C(\N)c1ccc(Oc2cccc(Oc3ccc(/C(N)=N\OC)cc3)n2)cc1
selectivity ratio [2]: 4.5 | IC50 (L6): 117000 nM | selectivity ratio [3]: 12.3 | IC50 [5]: 26100 nM

N=C(N)c1ccc(Cc2ccc(-c3ccc(C(=N)N)cc3)nc2)cc1
ΔTm [1]: 1 °C | selectivity ratio [2]: 441 | IC50 (L6): 18100 nM | selectivity ratio [3]: 1620 | Time [4]: >60 days | IC50 [5]: 41 nM | Activity [7]: inactive | IC50 (Plasmodium falciparum): 11.2 nM

Reference: ChEMBL document CHEMBL4825701, “New antiparasitic flexible triaryl diamidines, their prodrugs and aza analogues: Synthesis, in vitro and in vivo biological evaluation, and molecular modelling studies” (Eur J Med Chem, 2021)
